A selection: hits, their analogues and other compounds. The true share with any hit is near 2.6%.
TAAR1 antagonist: antagonists of human TAAR1; Q96RJ0; CHO RD-HGA16 TAAR1, Fluo-8 calcium fluorescence, antagonist; inhibition, % at 3 µM; actives 1.5% (n = 360,000);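 active means inhibition above a per-plate cutoff, the mean inhibition of test compounds on that plate plus 3 SD, cut at about 49% in these data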;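 further: 0% = DMSO plus EC80 beta-PEA response and 100% = DMSO alone without agonist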
Target sequence (Q96RJ0 whole entry, looked up): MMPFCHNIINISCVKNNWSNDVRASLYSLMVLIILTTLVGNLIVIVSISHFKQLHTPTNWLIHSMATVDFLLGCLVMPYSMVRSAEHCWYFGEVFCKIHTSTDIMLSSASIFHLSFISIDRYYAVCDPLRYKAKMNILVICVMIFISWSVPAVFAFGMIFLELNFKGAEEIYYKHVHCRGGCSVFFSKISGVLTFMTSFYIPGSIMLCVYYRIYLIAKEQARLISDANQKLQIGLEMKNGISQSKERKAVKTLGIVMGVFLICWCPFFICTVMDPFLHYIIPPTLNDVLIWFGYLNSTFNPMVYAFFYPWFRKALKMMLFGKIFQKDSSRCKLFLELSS
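Test system: hTAAR1-expressing CHO RD-HGA16 cells, Gα16-coupled; Probe or stimulus: EC80 β-phenethylamine stimulus; Compound dosing: single nominal final test compound concentration of 3 µM; Timing: 140 s kinetic read after compound, 140 s after agonist; Signal: Fluo-8 calcium-sensitive fluorescence; Measure: % inhibition of agonist calcium response; Controls: DMSO and EC80 PEA controls.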
VLA-4 inh: inhibition in a human VLA-4 binding assay; inhibition, % (about 7 µM as worked out from the volumes in the protocol); VLA-4 expressing cells, ligand binding flow cytometry; P13612; actives 0.2% (n = 330,000); in the data active means inhibition above about 50%
Rce1 inh: yeast Ras-converting enzyme inhibition; Q03530; yeast membranes, quenched prenylated peptide cleavage fluorescence; calls only; actives 0.27% (n = 290,000); AID 2563;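 active means fall in fluorescence gain of 50% or more versus controls, with final raw signal at or below 3038400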;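 further: plate controls were neutral control wells for no effect and wells lacking membranes for full effect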
Target sequence (Q03530 whole entry, looked up): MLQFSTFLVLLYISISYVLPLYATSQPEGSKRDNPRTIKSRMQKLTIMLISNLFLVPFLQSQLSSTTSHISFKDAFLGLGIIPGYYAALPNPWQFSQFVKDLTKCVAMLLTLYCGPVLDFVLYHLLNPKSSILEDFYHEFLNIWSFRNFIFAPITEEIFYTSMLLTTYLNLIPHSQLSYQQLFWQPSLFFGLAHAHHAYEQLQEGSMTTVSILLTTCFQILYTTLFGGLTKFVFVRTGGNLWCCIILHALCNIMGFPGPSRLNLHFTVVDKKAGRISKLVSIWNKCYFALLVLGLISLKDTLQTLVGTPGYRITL
Platelet DG rel: platelet dense granule release activity. human platelet-rich plasma, SFLLRN dense granule ATP release, luminescence. inhibition, %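 (compounds screened at 7.5 µM in platelet-rich plasma)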. actives 0.22% (n = 300,000). AID 1663;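 active means mean replicate score, as percent of positive control, at or above 50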
TAAR1 agonist: human TAAR1 agonism; Q96RJ0; CHO RD-HGA16 TAAR1, Fluo-8 calcium fluorescence; vehicle wells 0%, saturating PEA agonist 100%; activation, % at 3 µM; actives 0.99% (n = 360,000);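 active means activation above the mean activation of all test compounds in the run plus 3 SD, cut at about 38% in these data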
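Benchmarks: low control DMSO, high control PEA (EC100); System: CHO RD-HGA16 cells carrying human TAAR1 plus Gα16; Detection: Fluo-8 fluorescence, 5 s baseline then 140 s kinetic read; Schedule: 17-24 h plating, Fluo-8 75 min 37 °C, 30 min RT; Read-out basis: % activation from peak over basal fluorescence ratio, DMSO-to-PEA scaled.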
TAAR1 ag confirm: human TAAR1 agonism, confirmed; shares compounds with TAAR1 agonist; AID 651783; activation, % at 3 µM; CHO RD-HGA16 TAAR1, Fluo-8 calcium fluorescence; scaled: DMSO 0%, maximal phenethylamine 100%; actives 82% (n = 2,400);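 active means activation above a cutoff set at the run's mean compound activation plus 3 SD, cut at about 39% in these data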
Ga16 ag counter: nonselective agonist in parental cells, TAAR1 agonist counter-screen | shares compounds with TAAR1 agonist | CHO-Ga16 parental, Fluo-8 calcium fluorescence; normalized to maximal ATP response, DMSO zero | activation, % at 3 µM | actives 50% (n = 2,400);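 active means activation above the run cutoff, the mean activation over all tested wells plus 3 SD, cut at about 12% in these data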;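 further: 0% = DMSO wells and 100% = maximal ATP response on the peak over basal ratio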
TAAR1 desens: TAAR1 response desensitization, agonist counter-screen; shares compounds with TAAR1 agonist; CHO RD-HGA16 hTAAR1, Fluo-8 calcium, beta-PEA response inhibition; inhibition, % at 3 µM; actives 46% (n = 2,400); AID 651951;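 active means inhibition above the run cutoff, the mean inhibition of all test compounds plus 3 SD, cut at about 49% in these data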;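 further: beta-PEA stimulus applied at its EC80; loss of beta-PEA calcium signal after compound pretreatment read as receptor desensitization; 0% = DMSO with beta-PEA at EC80 and 100% = DMSO alone without agonist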
Ga16 nonsel ant: nonselective Ga16 antagonism, counter-screen | inhibition, % at 3 µM | shares compounds with TAAR1 agonist | actives 39% (n = 2,400) | CHO-Ga16 ATP-induced calcium, Fluo-8 fluorescence;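 active means inhibition above the plate's mean compound inhibition plus 3 SD, computed per plate, cut at about 22% in these data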;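 further: 0% = EC80 ATP with DMSO and 100% = DMSO wells without ATP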
Numbers without * were called inactive; i = inactive; . = no result shown.

SMILES | TAAR1 antagonist | VLA-4 inh | Rce1 inh | Platelet DG rel | TAAR1 agonist | TAAR1 ag confirm | Ga16 ag counter | TAAR1 desens | Ga16 nonsel ant
COc1ccc(-c2cnc3c(NC(C)=O)cc(-c4ccc(S(C)(=O)=O)cc4)cn23)cc1OC | -49 | . | . | . | 1 | . | . | . | .
COc1ccc(CNC(=O)C(C)N(Cc2ccco2)C(=O)c2snc(C(N)=O)c2N)cc1 (stereo not drawn) | 8 | -10 | i | -5 | 1 | . | . | . | .
NC(=O)c1cc(NC(=O)c2cc(Br)c(Br)s2)cc(C(N)=O)c1 | -25 | 9 | i | 13 | 3 | . | . | . | .
COc1ccc(OCC(=O)NNC(=O)C2CCN(c3ncnc4sc(C)c(C)c34)CC2)cc1 | 29 | 0 | . | . | 10 | . | . | . | .
O=C(CC1CCCC1)N[C@H](C(=O)N1CCC[C@H]1C(=O)NC1CCCC1)c1ccccc1 | -8 | . | . | . | 0 | . | . | . | .
CN(C(=O)CCc1nc(-c2ccccc2F)no1)c1ccccc1 | -19 | -4 | i | 8 | 45* | 6 | 7 | 4 | 2
COc1ccc(C(=O)NC(=S)NNC(=O)c2ccccc2O)cc1 | 33 | 5 | i | 6 | 80* | 57* | 55* | 22 | 27*
COc1cccc(/C=N/Nc2nc(Nc3ccccc3)nc(-n3nc(C)cc3C)n2)c1O | 76* | -9 | i | -43 | 84* | 49* | 47* | 76* | 63*
C=CCNc1nc(-c2ccccc2)nc(-n2ccnc2)n1 | 24 | 9 | i | -1 | 46* | -4 | -1 | 0 | 11
CC(C)(C)NC(=O)C(c1cccs1)N(Cc1cccs1)C(=O)c1csnn1 (stereo not drawn) | 5 | 4 | i | 1 | 1 | . | . | . | .
CCCc1c2ccccc2nc2ccccc12 | -33 | 5 | i | 0 | 70* | 11 | 10 | -12 | -5
CSc1ccc(C(=O)NC2CCSc3ccccc32)cc1 (stereo not drawn) | 89* | 4 | . | -19 | 65* | 53* | 48* | 66* | 62*
COC(=O)c1c(C)[nH]c(C(=O)COc2ccc3ccc(=O)oc3c2)c1C | 51* | -5 | . | . | 59* | 19 | 14* | 50* | 31*
O=C1NC[C@@H](CCCCN2C[C@H](Cc3ccc(O)cc3)N(CCc3ccccc3)C(=O)C2=O)N(CC2CCCCC2)C1=O | -8 | . | . | . | 1 | . | . | . | .
O=C(Cc1ccc(-n2cccc2)cc1)NCc1ccccc1Cl | 50* | -4 | i | -4 | 77* | 1 | 0 | -4 | -1
COc1ccc(S(=O)(=O)n2nc(OC(=O)c3cccs3)cc2N)cc1 | -6 | 9 | i | 8 | 53* | 20 | 5 | 6 | 14
Cc1cc(C(=O)CN2C(=O)C(=O)N(C3CCCC3)C2=O)c(C)n1CCc1ccc(F)cc1 | 13 | 4 | . | . | 72* | 82* | 2 | 54* | 15
NC(c1csc(Nc2ccc(C(F)(F)F)cn2)n1)C1CCCCC1 (stereo not drawn) | 20 | . | . | . | 76* | 75* | 43* | 60* | 55*
COCCN(C(=O)COC(=O)C1CC1C)c1c(N)n(Cc2ccccc2)c(=O)[nH]c1=O (stereo not drawn) | -21 | 23 | i | 1 | 1 | . | . | . | .
CC(C)c1c(C(=O)N/N=C/c2cccs2)nnn1-c1nonc1N | 17 | -3 | i | -19 | 90* | 108* | 72* | 24 | 12
COc1cc(/C=C/c2ccc3cccc(OC)c3n2)c(O)c([N+](=O)[O-])c1 | -6 | -3 | i | -2 | 7 | . | . | . | .
Fc1ccc2cnc(-c3ccccc3)c(-c3cc(C(F)(F)F)cc(C(F)(F)F)c3)c2c1 | -21 | -3 | . | . | 3 | . | . | . | .
CCC(CC)n1c(C)cc(=O)n1C(CC)CC | -7 | . | . | . | 2 | . | . | . | .
c1ccc([C@H]2CNCCN2CCc2cccc3ccccc23)cc1 | 24 | -1 | . | . | 54* | 76* | 20* | 53* | 24*
NS(=O)(=O)c1ccc(CCNC(=O)CNCCc2ccccc2)cc1 | 18 | 14 | i | -3 | 71* | 90* | 1 | 70* | 4
SMILES | TAAR1 antagonist | VLA-4 inh | Rce1 inh | Platelet DG rel | TAAR1 agonist | TAAR1 ag confirm | Ga16 ag counter | TAAR1 desens | Ga16 nonsel ant
Nc1sc2c(c1C(=O)c1ccccc1)CCCC2 | -8 | -8 | i | 1 | -1 | . | . | . | .
Cc1ccc(C(=O)NCC(=O)OCCCn2c(=O)[nH]c3ccccc32)cc1C | -6 | . | . | . | 2 | . | . | . | .
CCCCCCCCN1C(=O)[C@H](CC(=O)NCCc2ccccc2OC)C[C@@]2(C(=O)OC)CC(C)(C)CC=C12 | -40 | . | . | . | 44* | 60* | 3 | 24 | 13
CC1(C(=O)Nc2ccccc2F)CCN1C(=O)Cc1cc(F)ccc1F (stereo not drawn) | -8 | . | . | . | -1 | . | . | . | .
CC(C)c1ccc2nc3sc(C(=O)N4CCc5ccccc5C4)c(N)c3cc2c1 | 20 | i | i | 4 | 83* | 88* | 31* | 63* | 40*
COC(C/C=C\[C@@H](O)[C@@H](C)OCc1ccccc1)OC | -10 | -2 | i | 4 | 8 | . | . | . | .
C/C(=N\NC(=O)c1nnn(-c2nonc2N)c1-c1ccccc1)c1cccnc1 | -15 | 3 | i | . | 1 | . | . | . | .
O=C(CNC(=O)c1ccccc1C(=O)O)c1ccccc1 | 30 | 7 | i | 2 | 71* | 78* | 6 | 47 | 8
CCN(CC)c1ccc(/C=C2\C(=O)c3ccc(C(=O)O)cc3C2=O)cc1 | 86* | i | . | . | 125* | 144* | 163* | 89* | 92*
O=C(NC1CCCc2ccccc21)c1ccccc1 (stereo not drawn) | -14 | 22 | i | 2 | -1 | . | . | . | .
COc1ccccc1CN(C)C(=O)c1cc(S(=O)(=O)N2CCCCCC2)ccc1OC | -2 | . | . | . | 6 | . | . | . | .
COc1cccc(Nc2nc(C(N)c3ccccc3Cl)cs2)n1 (stereo not drawn) | 19 | . | . | . | 23 | . | . | . | .
Cc1ccc(C2=NC(C)(C)N=C2SCC(=O)Nc2ccc(Cl)cc2)cc1 | 20 | 7 | . | -1 | 6 | . | . | . | .
